# Test results from ChEMBL document CHEMBL2375288, “Synthesis and pharmacokinetic profile of highly deuterated brecanavir analogs” (Eur J Med Chem, 2013).
# What was measured:
# [1] = Half life in rat at 0.25 mg/kg, iv; type: ADME, organism-based; design: dose 0.25 mg/kg, route intravenous; settings: in vivo
# Summary of the method: (§1)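 Intravenous dosing at 0.25 mg/kg in fed rats, given as a solution in DMSO/solutol/mannitol (2.5/10/87.5).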
# [2] = Plasma clearance in rat at 0.25 mg/kg, iv co-administered with 4 mg/kg of ritonavir; type: ADME, organism-based
# Summary of the method: (§2)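 Fed rats received 0.25 mg/kg intravenously as a DMSO/solutol/mannitol (2.5/10/87.5) solution, with ritonavir co-administered at 4 mg/kg.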
# [3] = tested on: Rattus norvegicus; experiment: Dose-normalized AUC in rat at 0.25 mg/kg, iv co-administered with 4 mg/kg of ritonavir; type: ADME, organism-based; settings: in vivo; summary of the method: as §2
# [4] = Half life in rat at 0.25 mg/kg, iv co-administered with 4 mg/kg of ritonavir; type: ADME, organism-based; settings: in vivo; summary of the method: as §2
# [5] = Plasma clearance in rat at 0.25 mg/kg, iv; type: ADME, organism-based; design: dose 0.25 mg/kg, route intravenous; summary of the method: as §1
# [6] = tested on: Rattus norvegicus; experiment: Dose-normalized AUC in rat at 0.25 mg/kg, iv; type: ADME, organism-based; design: dose 0.25 mg/kg, route intravenous; settings: in vivo; summary of the method: as §1
# [7] = tested on: Hepatocyte; experiment: Drug metabolism in human hepatocytes assessed as formation of -[2H]-(3R,3aS,6aR)-hexahydrofuro[2,3-b]furan-3-yl (2S,3R)-4-(1-(3,4-dihydroxyphenyl)-N-isobutylmethylsulfonamido)-3-hydroxy-1-(4-((2-methylthiazol-4-yl)methoxy)phenyl)butan-2-ylcarbamate at 10 uM after 4 hrs by LC/MS/MS analysis; type: ADME, cell-based
# [8] = tested on: Hepatocyte; experiment: Drug metabolism in rat hepatocytes assessed as formation of -[2H]-6-(5-((N-((2R,3S)-3-(((3R,3aS,6aR)-hexahydrofuro[2,3-b]furan-3-yloxy)carbonylamino)-2-hydroxy-4-(4-((2-methylthiazol-4-yl)methoxy)phenyl)butyl)-N-isobutylsulfamoyl)methyl)-2-methoxyphenoxy)-3,4,5-trihydroxytetrahydro-2H-pyran-2-carboxylic acid at 10 uM after 4 hrs by LC/MS/MS analysis; type: ADME, cell-based
half-life [1],clearance [2],AUC/dose [3],half-life [4],clearance [5],AUC/dose [6],Stability [7],Stability [8],Compound
12 min,0.324 L/h/kg,774 ng·h/mL/mg,132 min,3.9 L/h/kg,66 ng·h/mL/mg,,,Cc1nc(COc2ccc(C[C@H](NC(=O)O[C@H]3CO[C@H]4OCC[C@H]43)[C@H](O)CN(CC(C)C)S(=O)(=O)c3ccc4c(c3)OCO4)cc2)cs1 [BRECANAVIR]
12 min,,,,3.84 L/h/kg,64 ng·h/mL/mg,Unstable,Unstable,[2H]C1([2H])Oc2ccc(S(=O)(=O)N(C[C@@]([2H])(O)[C@H](Cc3ccc(OC([2H])([2H])c4csc(C)n4)cc3)NC(=O)O[C@@]3([2H])CO[C@@]4([2H])OCC[C@H]43)C([2H])([2H])C([2H])(C([2H])([2H])[2H])C([2H])([2H])[2H])cc2O1
12 min,,,,3.54 L/h/kg,59 ng·h/mL/mg,,,[2H]C1([2H])C[C@@H]2[C@H](O1)OC([2H])([2H])[C@]2([2H])OC(=O)N[C@@H](Cc1ccc(OC([2H])([2H])c2csc(C)n2)cc1)[C@]([2H])(O)CN(C([2H])([2H])C([2H])(C([2H])([2H])[2H])C([2H])([2H])[2H])S(=O)(=O)c1ccc2c(c1)OC([2H])([2H])O2
